Assay results reported in ChEMBL document CHEMBL1152686, “Development and characterization of lysine based tripeptide analogues as inhibitors of Sir2 activity” (Bioorg Med Chem, 2009).
The source made the active and inactive calls. The rule behind the calls is not given here.

How the values were obtained:
Plasmodium falciparum [1] = assay: Inhibition of His-tagged Plasmodium falciparum Sir2 expressed in Escherichia coli at t500 uM preincubated 5 min before substrate assay mixture addition by FRET assay
Method in brief: (§1)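 Recombinant C-terminal His-tagged PfSir2 from E. coli BL21(DE3), Ni-NTA purified. Enzyme preincubated with inhibitor 5 min, then added to mix of 5 mM Tris-HCl pH 8.0, trichostatin A and trypsin with acetyl-lysine EDANS–DABCYL peptide. Deacetylation allows trypsin cleavage and a rise in fluorescence. Read at 37 °C on a spectrofluorimeter.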

[2] = Inhibition of His-tagged Plasmodium falciparum Sir2 expressed in Escherichia coli preincubated 5 min before substrate assay mixture addition by FRET assay; method in brief: as §1
[3] = molecular target: T1, NAD-dependent protein deacetylase sirtuin-1 (Homo sapiens) (UniProt Q96EB6); assay: Inhibition of human Sirt1
T1 sequence (whole entry): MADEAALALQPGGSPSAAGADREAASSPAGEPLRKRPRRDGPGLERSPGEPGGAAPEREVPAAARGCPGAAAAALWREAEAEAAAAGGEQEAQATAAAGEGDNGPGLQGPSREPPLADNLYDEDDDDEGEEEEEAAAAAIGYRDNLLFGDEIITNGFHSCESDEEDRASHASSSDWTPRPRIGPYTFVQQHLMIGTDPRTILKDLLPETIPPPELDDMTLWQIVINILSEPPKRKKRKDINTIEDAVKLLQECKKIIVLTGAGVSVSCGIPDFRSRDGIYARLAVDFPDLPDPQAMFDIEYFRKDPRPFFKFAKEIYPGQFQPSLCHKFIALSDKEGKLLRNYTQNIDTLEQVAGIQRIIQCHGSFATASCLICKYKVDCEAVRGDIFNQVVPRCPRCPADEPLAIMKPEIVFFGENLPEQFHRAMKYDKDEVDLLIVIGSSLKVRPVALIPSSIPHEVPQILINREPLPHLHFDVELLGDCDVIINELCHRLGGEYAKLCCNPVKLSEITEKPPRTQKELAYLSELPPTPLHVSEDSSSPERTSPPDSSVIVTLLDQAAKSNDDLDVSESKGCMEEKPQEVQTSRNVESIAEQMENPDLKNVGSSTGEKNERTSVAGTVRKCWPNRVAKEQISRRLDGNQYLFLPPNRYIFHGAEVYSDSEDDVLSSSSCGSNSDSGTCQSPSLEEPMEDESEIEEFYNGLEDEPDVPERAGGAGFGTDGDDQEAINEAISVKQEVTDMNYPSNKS

[4] = Competitive inhibition of His-tagged Plasmodium falciparum Sir2 expressed in Escherichia coli measured by primary plot of enzyme kinetics in presence of saturating acetylated peptide levels by FRET assay
Method in brief: (§2)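 His-tagged PfSir2 from E. coli, coupled FRET assay (acetyl-lysine EDANS–DABCYL peptide, trypsin cleavage after deacetylation), 37 °C. Initial velocities measured with one substrate varied, the other fixed at saturating level, at several fixed inhibitor levels. Parameters from non-linear regression. Lineweaver–Burk plots, plus secondary slope and intercept plots versus [I], fit linearly or by second-order polynomial. Two independently purified enzyme batches.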

[5] = Competitive inhibition of His-tagged Plasmodium falciparum Sir2 expressed in Escherichia coli measured by secondary plot of slope versus inhibitor concentration in presence of saturating acetylated peptide levels by FRET assay; method in brief: as §2
[6] = Noncompetitive inhibition of His-tagged Plasmodium falciparum Sir2 expressed in Escherichia coli measured by secondary plot of intercept versus inhibitor concentration in presence of saturating NAD+ levels by FRET assay; method in brief: as §2
[7] = Noncompetitive inhibition of His-tagged Plasmodium falciparum Sir2 expressed in Escherichia coli measured by primary plot of enzyme kinetics in presence of saturating NAD+ levels by FRET assay; method in brief: as §2
[8] = Noncompetitive inhibition of His-tagged Plasmodium falciparum Sir2 expressed in Escherichia coli measured by secondary plot of slope versus inhibitor concentration in presence of saturating NAD+ levels by FRET assay; method in brief: as §2
Plasmodium falciparum [9] = assay: Antiplasmodial activity against Plasmodium falciparum 3D7 infected in human O+ erythrocytes assessed as inhibition of parasite growth in intraerythrocytic stage after 24 hrs by [3H]hypoxanthine incorporation assay; type: functional, organism-based
Method in brief: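 P. falciparum 3D7 grown in human O+ erythrocytes at 5% hematocrit, RPMI 1640 with 10% human serum. Compound in DMSO, twofold serial dilutions from 400 to 0.2 µM. Wells at 2% parasitemia and 2% hematocrit, 37 °C in candle jar. After 24 h, 1.0 µCi [3H]hypoxanthine added per well for another 12 h. Filter-harvested counts; IC50 by interpolation from log plot. Done twice in duplicate.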

Structure (SMILES)	inhibition (Plasmodium falciparum [1])	IC50 [2] [µM]	inhibition (qualitative call) [3]	Ki [4] [µM]	Ki [5] [µM]	Ki [6] [µM]	Ki [7] [µM]	Ki [8] [µM]	IC50 (Plasmodium falciparum [9]) [µM]
C#CCOC(=O)NCCCC[C@H](NC(=O)OC(C)(C)C)C(=O)O	inactive								
COC(=O)[C@@H](NC(=O)[C@H](CCCCNC(=O)OCc1cn([C@@H]2O[C@H](COC(C)=O)[C@H](OC(C)=O)[C@H](OC(C)=O)[C@H]2OC(C)=O)nn1)NC(=O)[C@H](Cc1ccccc1)NC(=O)OC(C)(C)C)C(C)C		151	Active	85	80	193	154	172	
COC(=O)[C@@H](NC(=O)[C@H](CCCCNC(=O)OCc1cn(C[C@H]2O[C@@H](n3cc(C)c(=O)[nH]c3=O)C[C@@H]2OC(C)=O)nn1)NC(=O)[C@H](Cc1ccccc1)NC(=O)OC(C)(C)C)C(C)C		33	Active	60	64	113	124	115	
COC(=O)[C@@H](NC(=O)[C@H](CCCCNC(=O)OCc1cn([C@@H]2O[C@H]([C@@H]3COC(C)(C)O3)[C@@H]3OC(C)(C)O[C@@H]32)nn1)NC(=O)[C@H](Cc1ccccc1)NC(=O)OC(C)(C)C)C(C)C		34	Active	58	62	125	122	90	
CC(=O)O[C@H]1C[C@H](n2cc(C)c(=O)[nH]c2=O)O[C@@H]1Cn1cc(COC(=O)NCCCC[C@H](NC(=O)OC(C)(C)C)C(=O)OCc2ccccc2)nn1	inactive								
COC(=O)[C@@H](NC(=O)[C@H](CCCCNC(=O)OCc1cn(C[C@H]2O[C@H](OC)[C@H](OC(C)=O)[C@@H](OC(C)=O)[C@@H]2OC(C)=O)nn1)NC(=O)[C@H](Cc1ccccc1)NC(=O)OC(C)(C)C)C(C)C		23	Active	60	60	119	134	90	9.8
C#CCOC(=O)NCCCC[C@H](NC(=O)OC(C)(C)C)C(=O)N[C@H](C(=O)OC)C(C)C	inactive								
